Assay results gathered from unrelated publications.
Target: MAP/microtubule affinity-regulating kinase 4 (MARK4, Homo sapiens, UniProt Q96L34)
Sequence (Q96L34 1-752, as in one of the studies): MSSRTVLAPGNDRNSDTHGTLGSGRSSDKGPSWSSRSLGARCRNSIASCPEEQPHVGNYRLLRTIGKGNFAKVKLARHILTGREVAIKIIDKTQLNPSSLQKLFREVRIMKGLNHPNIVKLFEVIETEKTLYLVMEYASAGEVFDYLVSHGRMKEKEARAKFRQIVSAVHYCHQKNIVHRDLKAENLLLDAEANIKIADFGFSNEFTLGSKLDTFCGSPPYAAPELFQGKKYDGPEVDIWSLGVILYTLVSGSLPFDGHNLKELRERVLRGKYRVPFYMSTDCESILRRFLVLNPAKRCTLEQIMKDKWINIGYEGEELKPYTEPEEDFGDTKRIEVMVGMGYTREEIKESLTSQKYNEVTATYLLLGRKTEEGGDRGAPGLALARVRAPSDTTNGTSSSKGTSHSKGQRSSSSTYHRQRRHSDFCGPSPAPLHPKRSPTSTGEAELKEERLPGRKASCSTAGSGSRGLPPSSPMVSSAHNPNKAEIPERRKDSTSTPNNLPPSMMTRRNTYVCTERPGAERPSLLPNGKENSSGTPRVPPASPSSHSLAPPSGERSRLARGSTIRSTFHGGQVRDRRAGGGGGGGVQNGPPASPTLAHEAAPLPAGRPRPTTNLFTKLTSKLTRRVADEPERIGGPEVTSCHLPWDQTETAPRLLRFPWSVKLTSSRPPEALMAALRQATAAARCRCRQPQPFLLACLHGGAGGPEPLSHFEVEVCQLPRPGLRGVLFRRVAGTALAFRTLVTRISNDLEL

Cn1cc(-c2cc(F)cc(N3CCn4c(cc5c4CCCC5)C3=O)c2CO)cc(Nc2ccc(N3CCN(C4COC4)CC3)cn2)c1=O gave an inhibition of 9% (enzyme activity, inhibitor; 0.1 µM).
For Cc1nn(C)cc1-c1nc2c(N3CCN(Cc4ccc(Cl)cc4)CC3)c(Cl)cnc2[nH]1, the remaining binding was 29% (binding, competition with immobilised ligand; 1 µM).
Cn1cncc1[C@@](O)(COc1ccc(C#N)cc1-c1ccc(OC(F)(F)F)cc1)c1ccc(C#N)cc1 gave a remaining binding of 100% (cell-free assay, competition with immobilised ligand; 1 µM).
The remaining binding of Nc1ncc(-c2nc(N3CCOCC3)nc(N3CCOCC3)n2)c(C(F)F)n1 is reported as 90% (binding, competition with immobilised ligand; 10 µM).
With COc1ncccc1-c1cnn2ccc(N3CCN(C(=O)OC(C)C)CC3)nc12 the remaining binding was 100% (binding, competition with immobilised ligand; 1 µM).
With O=c1[nH]c2ccccc2n1C1CCN(Cc2ccc(-c3[nH]c4cc5ncnc5cc4nc3-c3ccccc3)cc2)CC1 the remaining signal was 102% (cell-free assay; 0.5 µM).
The inhibition of COc1cc(Nc2ncc(F)c(Nc3ccc4c(n3)NC(=O)C(C)(C)O4)n2)cc(OC)c1OC is reported as 99% (binding, competition with immobilised ligand; 10 µM).
The remaining activity of CC(C)(C)c1cc(C=C(C#N)C#N)cc(Br)c1O is reported as 103% (enzyme activity, inhibitor; 0.5 µM).
For Cn1cc(-c2cccc(N3CCc4c(sc5c4CC(C)(C)C5)C3=O)c2CO)cc(Nc2ccncn2)c1=O, the inhibition was 3% (enzyme activity, inhibitor; 1 µM).
